Laboratory results: ChEMBL document CHEMBL4513216, “Probing the Open Global Health Chemical Diversity Library for Multistage-Active Starting Points for Next-Generation Antimalarials” (ACS Infect Dis, 2020)

assay: Toxicity liver stage against HepG2, at 10uM; format: cell-based; parameters: test concentration 10 uM, cell line HepG2-A16-CD81EGFP; conditions: human, HepG2-A16-CD81EGFP cells; read-out: INHIBITION
Outline: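 Uninfected HepG2-A16-CD81EGFP cells, 3 × 10^3 per well, 1536-well, plated on prespotted compound at 10 μM final, parasite-free screening media added to match infected plates; puromycin 10 μM positive, DMSO 0.5% negative; run in parallel with 48 h PbLuc assay at 37 °C, 5% CO2; viability by CellTiter-Glo luminescence, normalized to controls.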

Row | SMILES | cytotoxicity at 10 µM
1 | CCn1ccc(C(=O)N2CCCN(Cc3ccccc3F)CC2)cc1=O | 9.47%
2 | O=C(c1cc2c(s1)CCC2)N1CCCC1Cn1cccn1 (configuration not stated) | -3.12%
3 | O=C(NC1=NCCCN1c1ccc(Cl)cc1)c1cccc(Cl)c1 | -17.5%
4 | Cc1c[nH]c(CN2CCN(C)C3(CCC(=O)N(CC4CC4)CC3)C2)n1 (configuration not stated) | -5.54%
5 | O=C(Cc1cccs1)NCc1ccnc(OC2CCOCC2)c1 | -1.22%
6 | CCNC(=O)NCC(CC)(OC)c1ccccc1 (configuration not stated) | 2.05%
7 | O=C(c1cc(CC2(NCc3ccccc3)COC2)no1)N1CCCCC1 | 1.14%
8 | CC[C@@]1(O)CCN(Cc2cc(C3CCCCC3)no2)C[C@H]1O | -4.18%
9 | CCCC(C)(O)c1cc(C(N)=O)no1 (configuration not stated) | -5.4%
10 | FC(F)(F)c1cc(N2CCc3ncnc(NC4CC4)c3CC2)ncn1 | 1.79%
11 | CCNC(=O)[C@@H]1C[C@@H](NC(=O)c2cccn2C)CN1CCCSC | -122%
12 | COc1cccn(CC(=O)N(C)CCCOc2c(C)cccc2C)c1=O | 5.27%
13 | O=C(Cc1ccsc1)N1CCC2(CCCN(CC3CCOCC3)C2)C1 (configuration not stated) | -135%
14 | Cc1ncc(CN)c(-c2cn(C)c3ccccc23)n1 | 2.97%
15 | c1cc(CN2CCCC(c3nnc(-c4cnccn4)o3)C2)ccn1 (configuration not stated) | -9.14%
16 | O=C(Cc1cccs1)NCC1Cn2nnc(-c3ccoc3)c2CO1 (configuration not stated) | 6.06%
17 | N#Cc1cccc(N2CC3(CCN(C(=O)c4ccnnc4)C3)CC2=O)c1 (configuration not stated) | 2.64%
18 | Cc1ccc(OCCN(C)S(=O)(=O)N2CCOCC2)cc1 | 0.651%
19 | COC(=O)c1ccc(Cn2nc(C)cc2C)cc1 | 10.8%
20 | CC(C)OC(=O)N1CCCC2(CCC(=O)N(CCc3c[nH]cn3)C2)C1 (configuration not stated) | -3.73%
21 | Fc1ccc(CN2CCn3cc(Cn4cccn4)nc3C2)cc1 | 0.864%
22 | CCc1ccc(S(=O)(=O)N2CC3(COC(C)(C)OC3)C2)s1 | 5.76%
23 | FC1(F)CCN(Cc2cccnc2)CC12CCN(c1ccccn1)C2 (configuration not stated) | 23%

Row | SMILES | cytotoxicity at 10 µM
24 | CN(Cc1nc2c(cnn2C)c(=O)[nH]1)Cc1ccc(F)cc1F | -1.29%
25 | CCC(CC)C(O)CNC(=O)Nc1cc(C)nn1C (configuration not stated) | -11%
26 | O=C(c1cc(Cn2ccc3ccccc32)[nH]n1)N1CCCCC1CO (configuration not stated) | 6.03%
27 | O=C(C1CC1)N1CC[C@H](c2nc3ccccc3o2)C1 | -4.07%
28 | Cc1csc(N2CCN(CCc3ccccn3)CC2C)n1 (configuration not stated) | -8.81%
29 | CC(O)Cc1cn(CC2CCN(C3CCSCC3)CC2)nn1 (configuration not stated) | 8.88%
30 | CC(C)S(=O)(=O)c1ccccc1C(=O)NCC1Cc2ccccc2O1 (configuration not stated) | 5.87%
31 | CCOC(=O)NCCC(O)c1ccoc1 (configuration not stated) | -10.5%
32 | Cc1nnc([C@@]23CCO[C@@H]2CCN(Cc2cccc4ccccc24)C3)o1 | -103%
33 | CN(C)CC(=O)N1CCC2(CC1)CN(c1ncccn1)CCO2 | -68.7%
34 | COc1ccc(C)cc1C(=O)N1CCCC(n2nc(C)nc2C)C1 (configuration not stated) | -5.68%
35 | COc1cc(F)ccc1C(C(=O)O)N(C)CCN1CCOCC1 (configuration not stated) | -12.9%
36 | O=C(c1ccc2c(c1)CCC2)N1CCN(c2ccc(Cl)cn2)CC1 | -2.27%
37 | COc1c(CNCC(O)COc2ccc3c(c2)OCO3)c(C)nn1C (configuration not stated) | 3.07%
38 | CN(CC1CCOCC1)C1CCCN(c2ccccn2)C1 (configuration not stated) | -0.48%
39 | Cc1n[nH]c(C)c1CC(=O)NCc1ccccc1Cl | 9.87%
40 | CS(=O)(=O)NC1CCCN(C(=O)Nc2ccccc2Cn2cccn2)C1 (configuration not stated) | 3.81%
41 | Cc1cc(C)c2cc(CNCc3ccc(C)o3)c3nn(C)c(=O)n3c2c1 | -1.83%
42 | O=C(c1ccccn1)N1C[C@H]2CC[C@@H](C1)N(C(=O)c1ccsc1)C2 | 3.88%
43 | CN(C)C(=O)N1CCC2(CCCN(c3ncccn3)C2)C1 (configuration not stated) | 4.82%
44 | c1coc(CN2C[C@@H]3CCCO[C@@H]3[C@H](N3CCCC3)C2)c1 | -2.02%
45 | O=C(CCc1ccsc1)N1CCC(C(=O)O)(c2ccccc2)CC1 | 12.4%
46 | O=C(c1ccncc1)N1CCC2(CC1)CCN(C(=O)c1cccnc1)C2 | -93%

Row | SMILES | cytotoxicity at 10 µM
47 | CCC(C)CN1CCC(n2cc(C3CCCCC3)nn2)CC1 (configuration not stated) | -2.9%
48 | CCCc1nc(CN2CCCC2Cn2cccn2)cs1 (configuration not stated) | -4.45%
49 | N#CC1(NC(=O)c2nccc3ccccc23)CCSCC1 | 8.8%
50 | O=C(NCCCn1nc2ccccn2c1=O)NC1CCC(O)CC1 (configuration not stated) | -12.8%
51 | CCN(Cc1cc(F)c(OC)c(Cl)c1)Cc1nc(COC)no1 | 3.98%
52 | COCCn1cc(C(=O)N2CCCC(n3cncn3)C2)ccc1=O (configuration not stated) | -2.38%
53 | CCCc1nc(C)cc(N2CCNC(C(=O)NCc3cccnc3)C2)n1 (configuration not stated) | -7%
54 | COc1ccc(C(=O)NC2CC2)c(OC2CCN(CCCSC)CC2)c1 | -1.76%
55 | CNC(=O)CN(C(=O)c1cc(C(C)C)no1)c1cccc(F)c1 | 9.77%
56 | O=C(c1ccc2[nH]nnc2c1)N1CCC(Nc2cccnn2)CC1 | -1.49%
57 | CS(=O)(=O)N1CCC(CNC(=O)C2CCC2)CC1 | -2.99%
58 | O=C(Cc1cn2ccsc2n1)N1CCCC(n2cncn2)C1 (configuration not stated) | -5.97%
59 | CC(=O)N1CCC(NC(=O)NCCCc2cn[nH]c2C)CC1 | -4.2%
60 | CC(=O)N1CCCC1c1ccc(CN2CCOCC2)cn1 (configuration not stated) | 5.83%
61 | COCCN1CCN(Cc2ccncc2)c2ncccc2C1 | -70.9%
62 | O=C(c1ncoc1C1CCCO1)N1CC2(CCCC2)c2ccccc21 (configuration not stated) | 3.13%
63 | CS(=O)(=O)CCCSc1cccc(C#N)c1 | -1.38%
64 | COC(=O)c1cccn1C1CCN(Cc2ccccc2)CC1 | -12%
65 | CCOC(=O)c1sc(NC(=O)COC)c(C#N)c1C | 7.61%
66 | Brc1ccc(-c2nnc(CN(Cc3cccs3)CC3CCCO3)o2)s1 (configuration not stated) | 23.2%
67 | Cc1cnn(CC(=O)NCC2(O)CCCc3ccccc32)c1 (configuration not stated) | -38%
68 | CC(Cn1cccn1)NC(=O)c1ccsc1 (configuration not stated) | -5.2%
69 | Cc1ccc(N2CC[C@H]3OCC[C@@]3(C(=O)NC(C)C)C2)nn1 | -11.7%

Row | SMILES | cytotoxicity at 10 µM
70 | CN(C)CC1(O)CCCN(c2noc(-c3ccccc3)n2)CC1 (configuration not stated) | 0.0264%
71 | O=C(NCc1ccccc1CN1CCC(O)CC1)Nc1ccccc1 | 7.77%
72 | Cc1cccc(Cn2c3c(ccc2=O)CCN(Cc2ccoc2)CC3)n1 | -11.5%
73 | Cc1ccc(N2CCN(C(=O)CCc3n[nH]c(C)c3C)CC2=O)cc1 | 4.78%
74 | CC(C)C(=O)NCCNC(=O)CCOc1cccc(F)c1 | -2.98%
75 | c1ccc(CN2CC[C@@H]3O[C@@H](COCC4CCOCC4)CC[C@@H]32)nc1 | -1.98%
76 | N#Cc1ccc(CN2CCN(c3cncc(Cl)n3)CC2=O)cc1 | 7.55%
77 | CN(C)CC1CN(c2ccc(C#N)cn2)CCO1 (configuration not stated) | -4.67%
78 | Cc1nc(C)c(C(=O)Nc2cnn(CC(=O)NC3CCCC3)c2)s1 | -3.33%
79 | COc1c(C2CC(=O)Nc3[nH]ncc32)cc2c(c1OC)OCO2 (configuration not stated) | 3.66%
80 | Cc1cc(CNC(=O)N2CCc3ccccc32)on1 | -3.57%
81 | CCc1nc2c(s1)C(N(C)C(=O)c1cc[nH]n1)CCC2 (configuration not stated) | 7.76%
82 | O=C(c1ccc(O)cc1)N1CCN(C(=O)c2ccc3c(c2)COC3)CC1 | -9.75%
83 | O=C(NCCCNc1ccc(C(F)(F)F)cn1)c1ccc(F)cc1Br | 13.1%
84 | Cc1nc(CO[C@@H]2CN(Cc3ccccn3)[C@@H]3COC[C@@H]32)cs1 | 5.45%
85 | Cc1csc(CN(C)C(=O)Nc2cnn(CC3CCCO3)c2)n1 (configuration not stated) | -3.28%
86 | c1ccc(CN2CCCC(CNc3ncnc4c3CCNCC4)C2)cc1 (configuration not stated) | -9.89%
87 | COc1cccc(-c2n[nH]c3c2CN(C(=O)c2oc(C)cc2C)CC3)c1 | -3.17%
88 | CCC(C(=O)N(C)Cc1cc(C2CC2)[nH]n1)n1cccn1 (configuration not stated) | -8.35%
89 | O=C(Cc1ccc2c(c1)OCCO2)NC1CC1 | -11.2%
90 | Cn1cc(CN2CCc3c(COCc4ccncc4)cncc3C2)cn1 | -2.37%
91 | CC(C)CN(Cc1nnc(-c2ccco2)o1)CC(C)C | 0.0773%
92 | Cn1ncc2c(NCCC34CCCN3CCC4)nc(C3CCCC3)nc21 | -12.9%

Row | SMILES | cytotoxicity at 10 µM
93 | COCc1nn(CC2CC2)c2c1CN(Cc1cncn1C)CC2 | 3.94%
94 | COc1ccc(CN(C)[C@@H]2CN(C(=O)c3cccnc3)C[C@H]2O)cc1 | 10.9%
95 | Cc1cnn(CC2CCCN2C(=O)CCc2c(C)nc(C)[nH]c2=O)c1 (configuration not stated) | -2.79%
96 | COc1ccc(CNC(=O)c2ccc(Cl)cc2F)cc1C(=O)O | -1.62%
97 | O=C(CN1CC(c2ccccc2)CC1=O)N1CCC(c2ncc[nH]2)CC1 (configuration not stated) | -0.234%
98 | Nc1nc2c(c(NC(=O)Nc3ccccc3)n1)CCCC2 | -9.74%
99 | CN(C)c1cc(C2CCCN(S(=O)(=O)C3CCCC3)C2)ccn1 (configuration not stated) | -20.8%
100 | CCC(C)(N)c1nc(C(C)C)cc(=O)[nH]1 (configuration not stated) | 14%
101 | CC(C)C(C)NC(=O)CN1CCSCC1 (configuration not stated) | -0.662%
102 | CCC1CCCCN1Cc1ncc(-c2ccc(OC)cc2)o1 (configuration not stated) | 8.57%
103 | Cn1c(N2CCOCC2)nc2cc(C(=O)N3CC(O)CO3)ccc21 (configuration not stated) | 18.5%
104 | O=S(=O)(C1CC1)N1CC[C@@H]2[C@@H]1CCN2Cc1cccs1 | 5.77%
105 | O=C(NCCn1ccnc1)N1CCCC1c1ccsc1 (configuration not stated) | -6.05%
106 | Cc1ccc(CN2CCc3c(CN(C)C)n[nH]c3C2)s1 | 1.93%
107 | COc1cccc(C2SCC(=O)Nc3ccsc32)c1OC (configuration not stated) | 0.661%
108 | Cc1cnn(C2CCCN(C(=O)Cc3ccc(C#N)cc3)C2)c1 (configuration not stated) | -8.45%
109 | CN(C)CCOCC1CN(C(=O)N2CCCC2)Cc2ccnn2C1 (configuration not stated) | 4.55%
110 | Cc1ccc(C(=O)N2CCc3c(CN4CCCC4)nn(C)c3C2)cc1C | -4.86%
111 | Cc1cnn(CC2CCCN2Cc2ncc(-c3ccc(F)cc3)o2)c1 (configuration not stated) | -17.6%
112 | CC(C)C(=O)N1CCN(C(=O)c2cc(C(C)C)no2)[C@H]2CS(=O)(=O)C[C@H]21 | -9.43%
